Assay results collected from several papers.
Protocols differ between the studies behind these lines.
NTRK3: NT-3 growth factor receptor (NTRK3, Homo sapiens, UniProt Q16288)

With `O=C(Nc1ccc(OC(F)(F)F)cc1)Nc1cccc(C(=O)Nc2ccc3[nH]ncc3c2)c1` the inhibition was 17.3% (NTRK3; enzyme activity, inhibitor, FRET; 1 µM).
The inhibition of `OCc1cc(C(O)CNCCCCCCOCCCCc2ccccc2)ccc1O` (centres unmarked) is reported as 15% (C-X-C chemokine receptor type 4 (CXCR4, Homo sapiens, UniProt P61073); calcium signal, antagonist; U87.CD4.CXCR4; 20 µM).
`CN(C)C1CCN(CC#Cc2nn(C3CCCC3)c3nc(NCc4ccccc4)ncc23)C1` (centres unmarked) gave an inhibition of 5% (RAC-alpha serine/threonine-protein kinase (AKT1, Homo sapiens, UniProt P31749); enzyme activity, inhibitor, FRET; 1 µM).
For `CCN(c1cc(C#CCN2CCOCC2)cc(C(=O)NCc2c(C)cc(C)[nH]c2=O)c1C)[C@H]1CC[C@H](N(C)CCOC)CC1`, the inhibition was 13% (Histone-lysine N-methyltransferase SMYD3 (SMYD3, Homo sapiens, UniProt Q9H7B4); enzyme activity, inhibitor; 1 µM).
For `CC1=C(/C=C/C(C)=C/C=C/C(C)=C/C(=O)O)C(C)(C)CCC1`, the inhibition was 92% (Prothrombin (Rattus norvegicus, UniProt P18292); enzyme activity, inhibitor; 200 µg/mL).
`COc1ccc(C(N)=O)cc1NC(=O)c1cccc(-c2cnc3[nH]c(=O)n(C)c3c2)c1` has an inhibition of 0% (Poly [ADP-ribose] polymerase tankyrase-1 (TNKS, Homo sapiens, UniProt O95271); enzyme activity, inhibitor; 0.1 µM).
With `O=C(O)CC[C@@H](O)C(=O)O` the inhibition was 83% (Methylcytosine dioxygenase TET2 (Mus musculus, UniProt Q4JK59); enzyme activity, inhibitor; 50 mM).
`COC(=O)c1c(O)ccc(O)c1C(=O)c1c(O)cc2c(c1O)[C@@H]1C=C[C@]3(C2)C(=C(O)c2c(O)cc(C)cc2[C@@H]3OC(C)=O)C1=O` has an inhibition of 55% (PSMB6/PSMB5/PSMB7 (Homo sapiens, UniProt P28072+P28074+Q99436); enzyme activity in cells, inhibitor; MCF7; 20 µg/mL).
The inhibition of `CN1CCN(CC(=O)Nc2cccc(C(=O)Nc3ccc4[nH]ncc4c3)c2)CC1` is reported as 23% (NTRK3; enzyme activity, inhibitor, FRET; 1 µM).
With `CCN(CC)CCNC(=O)c1c(C)[nH]c(/C=C2\C(=O)Nc3ccc(F)cc32)c1C` the inhibition was 11% (Dual specificity mitogen-activated protein kinase kinase 7 (MAP2K7, Homo sapiens, UniProt O14733); enzyme activity, inhibitor; 0.3 µM).
`C[C@H]1C[C@@H](N2C(=N)N[C@](C)(c3cccc(Nc4ccc(C5CC5)nc4)c3Cl)CC2=O)CCO1` has an inhibition of 86% (Cathepsin E (CTSE, Homo sapiens, UniProt P14091); enzyme activity, inhibitor; 10 µM).
